Data on one molecule can be found in ChEMBL document CHEMBL4308843, “Identification of ABX-1431, a Selective Inhibitor of Monoacylglycerol Lipase and Clinical Candidate for Treatment of Neurological Disorders” (J Med Chem, 2018).

The target of data set [1] is hERG (KCNH2) (Homo sapiens, UniProt Q12809). As to the kind of experiment: Inhibition of human ERG.
Data set [2] in a line: Half life in Sprague-Dawley rat at 1 mg/kg, iv by LC-MS analysis. Type of data set: ADME, organism-based. To be noted: in vivo. In short, it runs like this:
(§1)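 Rats (n = 3 per route) were dosed at 1 mg/kg iv (70% PEG400 in HPBCD/saline) or 5 mg/kg po (70% PEG400 in 0.5% CMC/saline), fasted overnight to 4 h post-dose. Jugular-catheter blood (~100 µL) was sampled to 24 h into 400 µL acetonitrile to stop esterases. Samples were quantified by HPLC-MS/MS, with noncompartmental analysis.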

Data set [3] deals with Rattus norvegicus. As to the kind of experiment: Antinociceptive activity in po dosed Sprague-Dawley rat brain assessed as inhibition of CES1c activity measured after 4 hrs post dose in presence of FP-Rh probe by gel-based ABPP assay. Type of data set: functional. Put shortly:
(§2)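 Male Sprague Dawley rats, 6–12 weeks old, given single oral doses (0.03–10 mg/kg) in 0.5% methylcellulose at 5 mL/kg. Brains were taken 4 h post-dose and forebrain sections excised from one hemisphere. Brain proteome was labeled with FP-Rh (1 µM, 30 min) and analyzed by SDS-PAGE with in-gel fluorescence. Band intensity was normalized to vehicle.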

Data set [4] in a line: Volume of distribution at steady state in Sprague-Dawley rat at 1 mg/kg, iv or 5 mg/kg, po by LC-MS analysis. Type of data set: ADME, organism-based. The settings on record: in vivo, read-out: Vdss. Put shortly: as §1
Data set [5] has as its system Mus musculus. As to the kind of experiment: In vivo inhibition of ABHD6 in ICR mouse brain at 25 mg/kg, po measured at 4 hrs post dose in presence of FP-Rh probe by gel-based ABPP assay. Type of data set: functional, organism-based.
Data set [6] relates to Rattus norvegicus. The data set is described as follows: Antinociceptive activity in po dosed Sprague-Dawley rat brain assessed as inhibition of ABHD6 activity measured after 4 hrs post dose in presence of FP-Rh probe by gel-based ABPP assay. Type of data set: functional. Put shortly:
as §2

The test system of data set [7] is Rattus norvegicus. As to the kind of experiment: In vivo inhibition of MGLL in po dosed Sprague-Dawley rat brain assessed as increase in 2-AG measured at 4 hrs post dose by LC-MS/MS analysis. Type of data set: functional, organism-based. In short, it runs like this: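 Male Sprague Dawley rats, 6–12 weeks old, single oral doses 0.03–10 mg/kg in 0.5% methylcellulose, 5 mL/kg. Killed 4 h post-dose; forebrain section (~100–200 mg) from one hemisphere analysed for 2-AG by LC-MS/MS.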

Data set [8] addresses Cytochrome P450 3A4 (Homo sapiens, UniProt P08684). The data set is described as follows: Inhibition of recombinant human CYP3A4. Type of data set: ADME.
Data set [9] addresses T1, Platelet-activating factor acetylhydrolase (Homo sapiens, UniProt Q13093).
T1 sequence (Q13093 whole entry): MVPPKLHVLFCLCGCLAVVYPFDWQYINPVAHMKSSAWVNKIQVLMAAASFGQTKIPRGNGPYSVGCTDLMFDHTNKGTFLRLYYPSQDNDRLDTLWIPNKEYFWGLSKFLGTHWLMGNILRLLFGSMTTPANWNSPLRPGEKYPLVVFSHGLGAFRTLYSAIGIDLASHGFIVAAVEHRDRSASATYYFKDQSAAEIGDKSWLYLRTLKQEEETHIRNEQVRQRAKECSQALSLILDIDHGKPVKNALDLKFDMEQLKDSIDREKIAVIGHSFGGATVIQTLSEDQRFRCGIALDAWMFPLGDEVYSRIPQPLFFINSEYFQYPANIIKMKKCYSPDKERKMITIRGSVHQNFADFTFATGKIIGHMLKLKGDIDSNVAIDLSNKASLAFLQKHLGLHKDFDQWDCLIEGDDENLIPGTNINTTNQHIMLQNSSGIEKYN
The data set is described as follows: Inhibition of PLA2G7 derived from human PC3 cell lysates preincubated for 30 mins followed by JW912 addition after 30 mins by gel-based ABPP assay. Type of data set: subcellular, Lysate.

Data set [10] concerns Mus musculus. As to the kind of experiment: In vivo inhibition of ABHD6 in po dosed ICR mouse brain measured 4 hrs post dose in presence of FP-Rh probe by gel-based ABPP assay. Type of data set: functional. In short, it runs like this:
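Male ICR mice, 6–12 weeks old, given single oral doses (0.5–32 mg/kg, n = 3) in PEG400:ethanol:PBS (7/2/1 v/v/v) at 5 mL/kg. Brains were removed 4 h later and one hemisphere processed for gel-based ABPP. Proteome was labeled with FP-Rh (1 µM, 30 min) and read by in-gel fluorescence relative to vehicle.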

Data set [11] in a line: Cmax in Beagle dog at 1 mg/kg, po by LC-MS analysis. The settings on record: in vivo.
For data set [12], the system named is Mus musculus. The data set is described as follows: In vivo inhibition of MGLL in ICR mouse brain at 25 mg/kg, po measured at 4 hrs post dose in presence of FP-Rh probe by gel-based ABPP assay. Type of data set: functional, organism-based.
The subject of data set [13] is Rattus norvegicus. As to the kind of experiment: Antinociceptive activity in po dosed Sprague-Dawley rat brain assessed as inhibition of MGLL activity measured after 4 hrs post dose in presence of FP-Rh probe by gel-based ABPP assay. Type of data set: functional. Put shortly:
as §2

Active and inactive are the calls of the source. No cut-off for these calls is given here.

Chain of hERG (KCNH2) (Q12809 whole entry): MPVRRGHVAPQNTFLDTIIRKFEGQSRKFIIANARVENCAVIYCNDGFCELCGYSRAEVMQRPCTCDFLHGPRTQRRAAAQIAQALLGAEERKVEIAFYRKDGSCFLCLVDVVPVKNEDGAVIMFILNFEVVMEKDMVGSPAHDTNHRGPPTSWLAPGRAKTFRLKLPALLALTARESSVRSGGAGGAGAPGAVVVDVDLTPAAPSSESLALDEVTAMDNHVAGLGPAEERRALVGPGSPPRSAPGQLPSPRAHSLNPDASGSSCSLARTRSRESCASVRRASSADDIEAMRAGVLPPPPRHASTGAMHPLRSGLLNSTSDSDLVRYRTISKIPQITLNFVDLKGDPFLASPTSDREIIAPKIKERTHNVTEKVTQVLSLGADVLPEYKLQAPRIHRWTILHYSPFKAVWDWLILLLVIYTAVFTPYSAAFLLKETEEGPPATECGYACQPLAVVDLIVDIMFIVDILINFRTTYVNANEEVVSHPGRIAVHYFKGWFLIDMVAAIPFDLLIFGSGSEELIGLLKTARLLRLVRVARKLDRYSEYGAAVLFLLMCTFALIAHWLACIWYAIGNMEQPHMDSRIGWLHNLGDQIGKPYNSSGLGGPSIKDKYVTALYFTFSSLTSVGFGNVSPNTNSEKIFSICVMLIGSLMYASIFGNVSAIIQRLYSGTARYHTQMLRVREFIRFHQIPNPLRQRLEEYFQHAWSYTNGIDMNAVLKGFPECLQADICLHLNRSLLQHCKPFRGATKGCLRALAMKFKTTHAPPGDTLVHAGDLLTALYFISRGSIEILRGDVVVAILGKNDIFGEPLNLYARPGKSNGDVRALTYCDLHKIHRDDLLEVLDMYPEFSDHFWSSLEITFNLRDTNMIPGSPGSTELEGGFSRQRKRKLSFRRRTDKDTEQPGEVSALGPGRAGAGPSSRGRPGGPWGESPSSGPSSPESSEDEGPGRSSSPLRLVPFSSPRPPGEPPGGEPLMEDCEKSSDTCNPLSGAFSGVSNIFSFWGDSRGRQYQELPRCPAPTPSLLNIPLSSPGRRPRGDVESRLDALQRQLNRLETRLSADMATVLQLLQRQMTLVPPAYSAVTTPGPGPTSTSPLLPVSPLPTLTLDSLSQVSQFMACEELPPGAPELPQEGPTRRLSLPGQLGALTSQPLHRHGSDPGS
Chain of Cytochrome P450 3A4 (P08684 whole entry): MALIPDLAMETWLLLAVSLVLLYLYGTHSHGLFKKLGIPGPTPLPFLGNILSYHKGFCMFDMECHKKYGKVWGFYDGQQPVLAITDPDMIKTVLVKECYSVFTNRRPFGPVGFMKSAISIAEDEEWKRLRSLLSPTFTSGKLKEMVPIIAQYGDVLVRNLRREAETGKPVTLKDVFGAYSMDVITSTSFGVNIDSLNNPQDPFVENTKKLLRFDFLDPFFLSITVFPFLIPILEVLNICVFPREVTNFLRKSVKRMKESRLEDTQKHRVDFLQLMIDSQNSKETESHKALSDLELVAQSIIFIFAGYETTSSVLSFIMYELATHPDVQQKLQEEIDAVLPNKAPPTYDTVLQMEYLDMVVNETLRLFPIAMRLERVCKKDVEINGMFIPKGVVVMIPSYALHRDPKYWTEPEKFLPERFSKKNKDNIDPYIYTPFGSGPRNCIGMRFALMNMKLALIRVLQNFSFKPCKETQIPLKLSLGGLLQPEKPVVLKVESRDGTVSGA

`O=C(OC(C(F)(F)F)C(F)(F)F)N1CCN(Cc2ccc(C(F)(F)F)cc2N2CCCC2)CC1` [ELCUBRAGISTAT] displayed a concentration for an effect of 20% (IC20) in data set [1] of 7 µM. Further, in [2], the half-life is 3.6 h. The ED50 in data set [3] was 1.2 mg/kg; in [6], 2.9 mg/kg; in data set [10], 32 mg/kg; in data set [13] it was 0.5 mg/kg. Besides, in data set [4], the Vd came out at 3.2 L/kg. Besides, the inhibition result in [5] and in [12] was “Active” each time. Also, in data set [7], the inhibition result is “Dose-dependent effect”. The values for the half-inhibitory concentration (IC50) in data set [8] and in data set [9] were over 50 µM and over 10 µM, respectively. For the same molecule, in data set [11], the peak concentration (Cmax) came to 777 nM.
